Data from PubChem BioAssay AID504674 (Southern Research Specialized Biocontainment Screening …, 2011).
Calls of active or inactive are those of the source.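 Rule for the calls: active = cell viability under 70% at any tested concentration, a measure not printed in our tables; inactive = the rest.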

Test system: HEp-2 viability, ATP luminescence (CellTiter-Glo)
Experiment: HEp-2 viability by ATP luminescence – cell-based, CellTiter-Glo, synthesized compounds, set 7, cytotoxicity control for RSV inhibitor project, dose response (AID 504674)
Outline: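 Material – HEp-2 cells · Quantity – 10,595 cells/well · Medium – DMEM/F12 · Compound dosing – 8-point twofold dilution series, 50 to 0.39 µM, 0.5% DMSO · Timing – compound exposure of 6 days at 37 °C, 5% CO2 · Measured by – CellTiter-Glo luminescence · Control set – cell-only wells as reference · Replicates – each concentration tested in triplicate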

Q: `Cc1ccc(Cn2c(=O)n(Cc3ccc(C(=O)N4CCCC4)cc3)c(=O)c3ccccc32)cc1` was tested. Which CC50 did it give?
A: Its CC50 is 4.6 µM.

Q: For `Cc1ccc(Cn2c(=O)n(Cc3ccc(C(=O)N4CCOCC4)cc3)c(=O)c3ccccc32)cc1`, which CC50 is on record?
A: Its CC50 is 16.6 µM.

Q: Which CC50 does the source give for `COc1ccccc1NC(=O)[C@@H]1CCCN1S(=O)(=O)c1cccc2nonc12` here?
A: Its CC50 is > 50 µM (inactive).

Q: For `COCCCNC(=O)c1ccc(Cn2c(=O)c3ccc(C(F)(F)F)cc3n(Cc3ccc(C)cc3)c2=O)cc1`, which CC50 is on record?
A: The CC50 was > 50 µM (inactive).

Q: With `Cc1ccc(Cn2c(=O)n(Cc3ccc(C(=O)NC4CCCCC4)cc3)c(=O)c3ccccc32)cc1` as the molecule, how does the CC50 read?
A: The CC50 was > 50 µM (inactive).

Q: How did the CC50 turn out when `O=C(NCc1ccc(Cl)cc1)C1CCN(S(=O)(=O)c2cccc3nonc23)CC1` was run?
A: Its CC50 is > 50 µM (inactive).

Q: With `Cc1ccc(Cn2c(=O)n(Cc3ccc(C(=O)N4CCCCC4)cc3)c(=O)c3ccccc32)cc1` as the molecule, how does the CC50 read?
A: The CC50 was 5.12 µM.

Q: `COc1ccc(C)c(NC(=O)[C@@H]2CCCN2S(=O)(=O)c2cccc3cccnc23)c1` was tested. Which CC50 did it give?
A: The CC50 was > 50 µM (inactive).

Q: `Cc1ccc(CNC(=O)C2CCN(S(=O)(=O)c3cccc4nonc34)CC2)c(C)c1` was tested. Which CC50 did it give?
A: The CC50 was > 50 µM (inactive).

Q: With `Cc1ccc(Cn2c(=O)n(Cc3ccc(C(=O)N(C)C)cc3)c(=O)c3ccccc32)cc1` as the molecule, how does the CC50 read?
A: The CC50 was 11 µM.

Q: For `O=C(NCc1cccc(Cl)c1)C1CCN(S(=O)(=O)c2cccc3nonc23)CC1`, which CC50 is on record?
A: Its CC50 is > 50 µM (inactive).

Q: For `Cc1ccc(NC(=O)[C@@H]2CCCN2S(=O)(=O)c2cccc3nonc23)c(C)c1`, which CC50 is on record?
A: Its CC50 is > 50 µM (inactive).

Q: How did the CC50 turn out when `Cc1ccc(Cl)cc1NC(=O)[C@@H]1CCCN1S(=O)(=O)c1cccc2cccnc12` was run?
A: Its CC50 is 13 µM.

Q: `COCCNC(=O)c1ccc(Cn2c(=O)c3ccccc3n(Cc3ccc(C)cc3)c2=O)cc1` was tested. Which CC50 did it give?
A: Its CC50 is > 50 µM (inactive).

Q: How did the CC50 turn out when `COCCCNC(=O)c1ccc(Cn2c(=O)c3ccc(C)cc3n(Cc3ccc(C)cc3)c2=O)cc1` was run?
A: The CC50 was > 50 µM (inactive).

Q: For `COCCCNC(=O)c1ccc(Cn2c(=O)c3ccc(OC)cc3n(Cc3ccc(C)cc3)c2=O)cc1`, which CC50 is on record?
A: Its CC50 is 11.7 µM.
